Results from ChEMBL document CHEMBL1795273, “Curcumin analogues as possible anti-proliferative & anti-inflammatory agents” (Eur J Med Chem, 2011).
Activity calls are given as the source filed them. The rule behind the calls is not given here.

Key:
[1] = tested on: MCF7; test: Cytotoxicity against human MCF7 cells after 48 hrs by sulforhodamine B assay; assay type: cell-based; details: mcf7, 48 h
Summary of the method: (§1)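 Cells grown in RPMI 1640 with 5% heat-inactivated FCS, 2 mM L-glutamine and antibiotics, 37 °C, 5% CO2; viability >95% by trypan blue. Seeded 5.000-7.500 cells/well and preincubated 24 h. Compounds in DMSO added at 10-fold dilutions (100 to 0.01 µM) for 48 h. Fixed with cold TCA, SRB-stained, absorbance read at 530 nm. GI50, TGI and LC50 derived from three independent experiments, each in triplicate.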

[2] = Therapeutic index, ratio of LC50 for human SF268 cells to GI50 for human SF268 cells; assay type: cell-based, SF-268; details: read-out: TI
Summary of the method: (§2)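 Index is LC50/GI50 from the 48 h SRB growth assay (100–0.01 µM, 10-fold dilutions). Where LC50 exceeded 100 µM, the highest concentration tested, it was taken as 100 µM.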

[3] = Therapeutic index, ratio of LC50 for human NCI-H460 cells to GI50 for human NCI-H460 cells; assay type: cell-based; details: read-out: TI; summary of the method: as §2
[4] = Therapeutic index, ratio of LC50 for human MCF7 cells to GI50 for human MCF7 cells; assay type: cell-based; details: read-out: TI; summary of the method: as §2
[5] = tested on: Glycine max; test: Inhibition of soybean 5LOX assessed as conversion of sodium linoleate to 13-[…] acid at 100 uM
Summary of the method: (§3)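 Soybean lipoxygenase (1/9 × 10^-4 w/v in saline) incubated at room temperature with compound in DMSO and 0.1 mM sodium linoleate. Formation of 13-hydroperoxylinoleic acid followed at 234 nm. NDGA reference inhibitor. At least triplicate.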

[6] = tested on: MCF7; test: Antiproliferative activity against human MCF7 cells after 48 hrs by sulforhodamine B assay; assay type: functional; details: MCF7, 48 h
Summary of the method: (§4)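 Cells grown in RPMI 1640 with 5% heat-inactivated FCS, 2 mM L-glutamine and antibiotics at 37 °C, 5% CO2; viability >95% by trypan blue. Seeded at 5.000-7.500 cells/well and preincubated 24 h. Compound in DMSO added at 10-fold dilutions (100 to 0.01 µM) for 48 h. TCA fixation, SRB staining, absorbance at 530 nm. GI50, TGI and LC50 derived. Three independent experiments, each in triplicate.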

[7] = tested on: Rattus norvegicus; test: Antiinflammatory activity in carrageenan-induced Fischer-344 rat paw oedema at 0.01 mmol/kg, ip after 3.5 hrs; assay type: functional; details: for inhibition in vivo at 10 µmol/kg: Fischer-344, ip
Summary of the method: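 Fischer-344 rats (150–200g), both sexes, pregnant females excluded, 6–15 per group. Oedema induced in right hind paw by intradermal 0.1 mL 2% carrageenin in water. Compound given ip with the carrageenin, dissolved in water (HCl salt) or suspended with Tween 80 (bases). Euthanized at 3.5 h. Injected minus uninjected paw weight compared with water-treated controls as % inhibition. Mean of two experiments.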

[8] = molecular target: Aldo-keto reductase family 1 member B1 (Rattus norvegicus) (UniProt P07943); test: Inhibition of ALR2 in Fischer-344 rat lens at 100 uM; assay type: tissue-based; details: Lens of camera-type eye
Summary of the method: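 Enzyme partially purified from lenses of Fischer-344 rats of both sexes. Lenses homogenized in cold water, spun at 10000 g, 0-4 °C, 15 min; supernatant precipitated at 40% ammonium sulphate saturation and spun again. Compound in 10% aqueous DMSO, tested at 100 µM. D,L-glyceraldehyde substrate; NADPH consumption read at 340 nm. At least triplicate.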

[9] = tested on: SF-268; test: Cytotoxicity against human SF268 cells after 48 hrs by sulforhodamine B assay; assay type: cell-based; details: sf-268, 48 h; summary of the method: as §1
[10] = tested on: NCI-H460; test: Antiproliferative activity against human NCI-H460 cells after 48 hrs by sulforhodamine B assay; assay type: functional; details: NCI-H460, 48 h; summary of the method: as §4
[11] = tested on: NCI-H460; test: Cytotoxicity against human NCI-H460 cells after 48 hrs by sulforhodamine B assay; assay type: cell-based; details: nci-h460, 48 h; summary of the method: as §1
[12] = tested on: Rattus norvegicus; test: Toxicity in Fischer-344 rat assessed as ulcerogenicity at 0.2 mmol/kg, ip; assay type: organism-based; details: in vivo
[13] = tested on: SF-268; test: Antiproliferative activity against human SF268 cells after 48 hrs by sulforhodamine B assay; assay type: functional; details: SF-268, 48 h; summary of the method: as §4
[14] = Lipophilicity, RM of the compound assessed by RPTLC; assay type: physicochemical
Summary of the method: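 Determined by reverse-phase TLC with plates developed in mobile-phase-saturated closed tanks at 24 °C and spots detected under UV. RM = log[(1/Rf) − 1], from 10 individual Rf measurements.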

[15] = Inhibition of soybean 5LOX assessed as conversion of sodium linoleate to 13-[…] acid; set-up: species or system Glycine max; summary of the method: as §3

Cc1ccsc1/C=C1\CNC/C(=C\c2sccc2C)C1=O
LC50 [1]: > 100 µM
selectivity ratio [2]: 1.9
selectivity ratio [3]: 1.4
selectivity ratio [4]: 1.6
inhibition [5]: inactive
GI50 [6]: 63 µM
TGI [6]: > 100 µM
inhibition in vivo at 10 µmol/kg [7]: 27%
inhibition [8]: 56%
LC50 [9]: > 100 µM
GI50 [10]: 73.2 µM
TGI [10]: > 100 µM
LC50 [11]: > 100 µM
Activity [12]: Non-toxic
GI50 [13]: 53.8 µM
TGI [13]: > 100 µM
Rm [14]: -0.03

O=C1/C(=C/c2cccs2)CNC/C1=C\c1cccs1
LC50 [1]: > 100 µM
selectivity ratio [2]: 1
GI50 [6]: > 100 µM
TGI [6]: > 100 µM
inhibition [7]: inactive
inhibition [8]: 45.5%
LC50 [9]: > 100 µM
GI50 [10]: > 100 µM
TGI [10]: > 100 µM
LC50 [11]: > 100 µM
Activity [12]: Non-toxic
GI50 [13]: 98.8 µM
TGI [13]: > 100 µM
IC50 [15]: 330 µM
Rm [14]: 0.176

O=C1/C(=C/c2ccc3[nH]ccc3c2)CNC/C1=C\c1ccc2[nH]ccc2c1
LC50 [1]: > 100 µM
selectivity ratio [4]: 1.4
GI50 [6]: 69.5 µM
TGI [6]: > 100 µM
inhibition in vivo at 10 µmol/kg [7]: 36%
inhibition [8]: inactive
LC50 [9]: > 100 µM
GI50 [10]: > 100 µM
TGI [10]: > 100 µM
LC50 [11]: > 100 µM
Activity [12]: Non-toxic
GI50 [13]: > 100 µM
TGI [13]: > 100 µM
IC50 [15]: 410 µM
Rm [14]: 0.166

COc1ccc2c(c1)c(CC(=O)O)c(C)n2C(=O)c1ccc(Cl)cc1 [INDOMETHACIN]
inhibition in vivo at 10 µmol/kg [7]: 47%

O=C1/C(=C/c2ccc(OCc3ccc(Br)cc3)cc2)CNC/C1=C\c1ccc(OCc2ccc(Br)cc2)cc1
LC50 [1]: > 100 µM
selectivity ratio [4]: 2
inhibition [5]: 18%
GI50 [6]: 49.9 µM
TGI [6]: 96.8 µM
inhibition in vivo at 10 µmol/kg [7]: 49%
inhibition [8]: inactive
LC50 [9]: > 100 µM
GI50 [10]: > 100 µM
TGI [10]: > 100 µM
LC50 [11]: > 100 µM
Activity [12]: Non-toxic
GI50 [13]: > 100 µM
TGI [13]: > 100 µM
Rm [14]: 0.076

O=C1/C(=C/c2ccccc2)CNC/C1=C\c1ccccc1
LC50 [1]: 9 µM
selectivity ratio [2]: 10
selectivity ratio [3]: 5.2
selectivity ratio [4]: 11.6
inhibition [5]: 8%
GI50 [6]: 0.8 µM
TGI [6]: 4.1 µM
inhibition in vivo at 10 µmol/kg [7]: 43%
inhibition [8]: 49%
LC50 [9]: 9.1 µM
GI50 [10]: 2 µM
TGI [10]: 6.1 µM
LC50 [11]: 10.3 µM
Activity [12]: Non-toxic
GI50 [13]: 0.9 µM
TGI [13]: 4.7 µM
Rm [14]: 0.135

Cc1ccc(/C=C2\CNC/C(=C\c3ccc(C)s3)C2=O)s1
LC50 [1]: > 100 µM
selectivity ratio [2]: 1.5
selectivity ratio [3]: 1
selectivity ratio [4]: 1.2
inhibition [5]: inactive
GI50 [6]: 80.7 µM
TGI [6]: > 100 µM
inhibition in vivo at 10 µmol/kg [7]: 62%
inhibition [8]: inactive
LC50 [9]: > 100 µM
GI50 [10]: 99.3 µM
TGI [10]: > 100 µM
LC50 [11]: > 100 µM
Activity [12]: Non-toxic
GI50 [13]: 65.2 µM
TGI [13]: > 100 µM
Rm [14]: 0.031

O=C1/C(=C/c2c[nH]c3ccccc23)CNC/C1=C\c1c[nH]c2ccccc12
LC50 [1]: 8.2 µM
selectivity ratio [2]: 2.5
selectivity ratio [3]: 2.4
selectivity ratio [4]: 2.2
GI50 [6]: 3.7 µM
TGI [6]: 6 µM
inhibition in vivo at 10 µmol/kg [7]: 33%
inhibition [8]: 27.8%
LC50 [9]: 8.2 µM
GI50 [10]: 3.5 µM
TGI [10]: 6.1 µM
LC50 [11]: 8.7 µM
Activity [12]: Non-toxic
GI50 [13]: 3.3 µM
TGI [13]: 5.7 µM
IC50 [15]: 280 µM
Rm [14]: 0.597

COc1cc(/C=C/C(=O)CC(=O)/C=C/c2ccc(O)c(OC)c2)ccc1O [CURCUMIN]
LC50 [1]: 67.2 µM
selectivity ratio [2]: 11.9
selectivity ratio [3]: 5
selectivity ratio [4]: 14.2
inhibition [5]: 38%
GI50 [6]: 4.7 µM
TGI [6]: 8.3 µM
inhibition [8]: 12%
LC50 [9]: 61 µM
GI50 [10]: 16.7 µM
TGI [10]: 50.1 µM
LC50 [11]: 83.4 µM
GI50 [13]: 5.1 µM
TGI [13]: 9.2 µM

O=C1/C(=C/c2c[nH]cn2)CNC/C1=C\c1c[nH]cn1
LC50 [1]: > 100 µM
inhibition [5]: 36%
GI50 [6]: > 100 µM
TGI [6]: > 100 µM
inhibition in vivo at 10 µmol/kg [7]: 11.5%
inhibition [8]: inactive
LC50 [9]: > 100 µM
GI50 [10]: > 100 µM
TGI [10]: > 100 µM
LC50 [11]: > 100 µM
Activity [12]: Non-toxic
GI50 [13]: > 100 µM
TGI [13]: > 100 µM
Rm [14]: -0.552
